Values after ≈ are worked out from the molar mass of the structure shown. Active and inactive are the calls of the source. No cut-off for these calls is given here.
Tests used:
Bone marrow cell [1] = experiment: Antiproliferative activity against mouse bone marrow cell transformed with MLL-AF9 assessed as reduction in cell growth measured after 6 days by hemocytometry; type: functional, cell-based; conditions: 144 h
[2] = biological target: T1, Histone-lysine N-methyltransferase, H3 lysine-79 specific (Homo sapiens, UniProt Q8TEK3); experiment: Binding affinity to recombinant human N-terminal GST-tagged DOT1L (1 to 420 residues) expressed in Escherichia coli BL21 (DE3) assessed as increase in melting temperature incubated for 1 min by 1,8-ANS probe based thermal shift assay
Target sequence in this assay (Q8TEK3 whole entry, looked up, the tested form may be a part): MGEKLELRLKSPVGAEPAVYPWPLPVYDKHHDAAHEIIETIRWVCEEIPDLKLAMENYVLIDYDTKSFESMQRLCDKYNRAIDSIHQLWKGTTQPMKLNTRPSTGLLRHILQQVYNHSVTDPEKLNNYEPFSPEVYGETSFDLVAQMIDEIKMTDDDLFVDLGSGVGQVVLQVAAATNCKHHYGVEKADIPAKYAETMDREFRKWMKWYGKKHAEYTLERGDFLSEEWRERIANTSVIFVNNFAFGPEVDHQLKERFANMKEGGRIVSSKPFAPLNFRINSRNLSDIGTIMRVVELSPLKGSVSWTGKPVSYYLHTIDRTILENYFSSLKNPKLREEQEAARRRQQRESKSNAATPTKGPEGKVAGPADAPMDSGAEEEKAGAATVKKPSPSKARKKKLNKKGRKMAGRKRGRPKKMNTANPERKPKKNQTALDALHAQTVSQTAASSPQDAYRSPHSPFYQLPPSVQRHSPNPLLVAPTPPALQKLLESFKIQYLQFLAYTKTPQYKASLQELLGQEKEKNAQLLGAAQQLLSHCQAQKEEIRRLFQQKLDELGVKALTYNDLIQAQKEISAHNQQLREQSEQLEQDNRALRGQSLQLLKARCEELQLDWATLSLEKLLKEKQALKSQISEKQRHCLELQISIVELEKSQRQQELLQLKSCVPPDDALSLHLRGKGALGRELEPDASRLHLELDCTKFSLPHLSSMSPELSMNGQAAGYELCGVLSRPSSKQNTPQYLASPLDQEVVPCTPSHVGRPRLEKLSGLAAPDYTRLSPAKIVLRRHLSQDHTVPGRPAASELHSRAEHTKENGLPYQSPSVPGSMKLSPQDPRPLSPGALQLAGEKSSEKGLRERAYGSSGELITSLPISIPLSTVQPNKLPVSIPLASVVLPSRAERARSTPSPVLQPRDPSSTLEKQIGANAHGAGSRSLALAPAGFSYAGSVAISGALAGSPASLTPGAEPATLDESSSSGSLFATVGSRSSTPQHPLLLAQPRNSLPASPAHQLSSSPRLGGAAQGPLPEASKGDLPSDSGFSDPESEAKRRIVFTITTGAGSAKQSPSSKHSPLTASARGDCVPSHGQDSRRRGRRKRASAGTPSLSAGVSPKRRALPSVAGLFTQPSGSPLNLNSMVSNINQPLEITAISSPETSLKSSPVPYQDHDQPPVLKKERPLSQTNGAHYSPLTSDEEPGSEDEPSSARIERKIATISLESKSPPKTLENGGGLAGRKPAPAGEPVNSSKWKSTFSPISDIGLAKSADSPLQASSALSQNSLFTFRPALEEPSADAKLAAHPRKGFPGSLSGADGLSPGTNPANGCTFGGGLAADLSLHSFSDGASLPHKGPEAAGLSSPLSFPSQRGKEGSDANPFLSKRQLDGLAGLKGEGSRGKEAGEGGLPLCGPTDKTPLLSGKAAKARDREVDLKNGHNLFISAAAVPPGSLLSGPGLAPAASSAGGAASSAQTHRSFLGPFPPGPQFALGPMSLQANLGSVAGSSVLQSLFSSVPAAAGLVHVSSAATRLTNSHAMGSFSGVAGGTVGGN

[3] = biological target: Protein arginine N-methyltransferase 8 (Homo sapiens, UniProt Q9NR22); experiment: Inhibition of recombinant human PRMT8 using histone H4 as substrate by hotspot assay
Bone marrow cell [4] = experiment: Antiproliferative activity against mouse bone marrow cell transformed with MLL-AF9 assessed as reduction in cell growth measured after 9 days by hemocytometry; type: functional, cell-based; conditions: 216 h
[5] = biological target: T2, Histone H3 methyltransferase DOT1 variant d (Mus musculus) (UniProt Q679P4); experiment: Inhibition of DOT1L in mouse bone marrow cell transformed with MLL-AF9 cells assessed as reduction in H3K79 methylation at 30 uM measured after 9 days by Western blot analysis relative to control; type: cell-based; conditions: time 9.0 day
T2 sequence (whole entry): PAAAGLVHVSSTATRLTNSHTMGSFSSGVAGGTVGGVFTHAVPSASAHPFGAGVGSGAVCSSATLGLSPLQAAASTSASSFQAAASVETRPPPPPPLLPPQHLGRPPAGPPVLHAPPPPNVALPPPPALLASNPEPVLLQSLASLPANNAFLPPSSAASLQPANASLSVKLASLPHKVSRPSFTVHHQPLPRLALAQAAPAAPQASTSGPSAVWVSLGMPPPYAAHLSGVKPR

Bone marrow cell [6] = experiment: Induction of cell differentiation in mouse bone marrow cells transformed with MLL-AF9 assessed as change in morphology incubated for 6 days by Wright-Giemsa staining based inverted microscopy; type: functional; conditions: dose 1-30 µM, time 6.0 day
Method in brief: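 Cells taken on day 6 of the proliferation culture (MLL-AF9 murine line, IMDM + 15% FBS + IL-3, re-dosed at each split, 0.3% DMSO). Cytospun onto slides, Wright-Giemsa stained, and imaged under bright field on an inverted microscope to assess morphology.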

[7] = biological target: T3, Protein arginine N-methyltransferase 7 (Homo sapiens, UniProt Q9NVM4); experiment: Inhibition of recombinant human PRMT7 using GST-GAR as substrate by hotspot assay
T3 sequence (Q9NVM4 whole entry): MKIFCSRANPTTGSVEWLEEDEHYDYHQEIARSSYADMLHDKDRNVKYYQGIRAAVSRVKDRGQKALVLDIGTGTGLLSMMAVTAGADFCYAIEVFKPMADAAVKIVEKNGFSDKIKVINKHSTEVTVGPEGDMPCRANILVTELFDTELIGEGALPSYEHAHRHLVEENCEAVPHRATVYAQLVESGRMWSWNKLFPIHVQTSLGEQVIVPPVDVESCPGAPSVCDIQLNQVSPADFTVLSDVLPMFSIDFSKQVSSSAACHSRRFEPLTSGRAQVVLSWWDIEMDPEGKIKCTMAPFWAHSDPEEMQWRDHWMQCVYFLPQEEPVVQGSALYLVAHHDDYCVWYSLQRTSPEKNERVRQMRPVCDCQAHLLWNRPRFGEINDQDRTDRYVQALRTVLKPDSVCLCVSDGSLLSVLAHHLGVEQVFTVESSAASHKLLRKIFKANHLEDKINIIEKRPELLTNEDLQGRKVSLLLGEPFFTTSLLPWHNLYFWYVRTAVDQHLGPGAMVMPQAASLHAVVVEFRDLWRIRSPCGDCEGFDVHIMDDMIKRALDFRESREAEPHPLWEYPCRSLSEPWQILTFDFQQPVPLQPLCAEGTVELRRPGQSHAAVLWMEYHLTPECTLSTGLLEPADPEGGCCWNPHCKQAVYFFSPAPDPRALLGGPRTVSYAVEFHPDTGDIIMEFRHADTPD

[8] = biological target: T2, Histone H3 methyltransferase DOT1 variant d (Mus musculus); experiment: Inhibition of DOT1L in mouse bone marrow cell transformed with MLL-AF9 cells assessed as reduction in H3K79 methylation measured after 6 days by Western blot analysis; type: cell-based; conditions: time 6.0 day
[9] = biological target: T4, Histone-lysine N-methyltransferase SETD7 (Homo sapiens, UniProt Q8WTS6); experiment: Inhibition of recombinant human SET7/9 using core histone as substrate by hotspot assay
T4 sequence (Q8WTS6 whole entry): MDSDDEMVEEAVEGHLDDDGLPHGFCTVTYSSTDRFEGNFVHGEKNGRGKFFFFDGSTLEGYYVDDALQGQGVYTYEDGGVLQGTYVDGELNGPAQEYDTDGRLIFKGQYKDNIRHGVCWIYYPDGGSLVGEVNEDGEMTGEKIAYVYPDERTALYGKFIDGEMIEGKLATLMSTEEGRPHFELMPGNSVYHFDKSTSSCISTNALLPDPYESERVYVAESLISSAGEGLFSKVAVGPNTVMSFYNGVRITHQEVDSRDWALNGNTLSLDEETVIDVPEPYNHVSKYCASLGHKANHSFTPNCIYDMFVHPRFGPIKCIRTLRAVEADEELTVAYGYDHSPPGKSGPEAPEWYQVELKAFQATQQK

[10] = biological target: Protein arginine N-methyltransferase 5 (Homo sapiens, UniProt O14744); experiment: Inhibition of recombinant human PRMT5 using histone H2A as substrate by hotspot assay; conditions: read-out: IC50
[11] = Aqueous solubility of compound; type: physicochemical
[12] = biological target: T2, Histone H3 methyltransferase DOT1 variant d (Mus musculus); experiment: Inhibition of DOT1L in mouse bone marrow cell transformed with MLL-AF9 cells assessed as reduction in […] methylation at 1 to 30 uM measured after 6 days by Western blot analysis; type: cell-based; conditions: dose 1-30 µM, time 6.0 day
[13] = biological target: T1, Histone-lysine N-methyltransferase, H3 lysine-79 specific; experiment: Inhibition of recombinant human N-terminal GST-tagged DOT1L (1 to 420 residues) expressed in Escherichia coli BL21 (DE3) using histone as substrate incubated for 1 hr by MTase-glo based luminescence assay
Target sequence in this assay (Q8TEK3 whole entry, the tested form may be a part): as the sequence (Q8TEK3 whole entry, looked up, the tested form may be a part) above

[14] = biological target: T2, Histone H3 methyltransferase DOT1 variant d (Mus musculus); experiment: Inhibition of DOT1L in mouse bone marrow cell transformed with MLL-AF9 cells assessed as reduction in H3K4me3 methylation at 1 to 30 uM measured after 6 days by Western blot analysis; type: cell-based; conditions: dose 1-30 µM, time 6.0 day
[15] = biological target: DNA (cytosine-5)-methyltransferase 1 (Homo sapiens, UniProt P26358); experiment: Inhibition of recombinant human DNMT1 using poly(dl-dC) as substrate by hotspot assay; conditions: read-out: IC50
DNA (cytosine-5)-methyltransferase 1, sequence (P26358 whole entry): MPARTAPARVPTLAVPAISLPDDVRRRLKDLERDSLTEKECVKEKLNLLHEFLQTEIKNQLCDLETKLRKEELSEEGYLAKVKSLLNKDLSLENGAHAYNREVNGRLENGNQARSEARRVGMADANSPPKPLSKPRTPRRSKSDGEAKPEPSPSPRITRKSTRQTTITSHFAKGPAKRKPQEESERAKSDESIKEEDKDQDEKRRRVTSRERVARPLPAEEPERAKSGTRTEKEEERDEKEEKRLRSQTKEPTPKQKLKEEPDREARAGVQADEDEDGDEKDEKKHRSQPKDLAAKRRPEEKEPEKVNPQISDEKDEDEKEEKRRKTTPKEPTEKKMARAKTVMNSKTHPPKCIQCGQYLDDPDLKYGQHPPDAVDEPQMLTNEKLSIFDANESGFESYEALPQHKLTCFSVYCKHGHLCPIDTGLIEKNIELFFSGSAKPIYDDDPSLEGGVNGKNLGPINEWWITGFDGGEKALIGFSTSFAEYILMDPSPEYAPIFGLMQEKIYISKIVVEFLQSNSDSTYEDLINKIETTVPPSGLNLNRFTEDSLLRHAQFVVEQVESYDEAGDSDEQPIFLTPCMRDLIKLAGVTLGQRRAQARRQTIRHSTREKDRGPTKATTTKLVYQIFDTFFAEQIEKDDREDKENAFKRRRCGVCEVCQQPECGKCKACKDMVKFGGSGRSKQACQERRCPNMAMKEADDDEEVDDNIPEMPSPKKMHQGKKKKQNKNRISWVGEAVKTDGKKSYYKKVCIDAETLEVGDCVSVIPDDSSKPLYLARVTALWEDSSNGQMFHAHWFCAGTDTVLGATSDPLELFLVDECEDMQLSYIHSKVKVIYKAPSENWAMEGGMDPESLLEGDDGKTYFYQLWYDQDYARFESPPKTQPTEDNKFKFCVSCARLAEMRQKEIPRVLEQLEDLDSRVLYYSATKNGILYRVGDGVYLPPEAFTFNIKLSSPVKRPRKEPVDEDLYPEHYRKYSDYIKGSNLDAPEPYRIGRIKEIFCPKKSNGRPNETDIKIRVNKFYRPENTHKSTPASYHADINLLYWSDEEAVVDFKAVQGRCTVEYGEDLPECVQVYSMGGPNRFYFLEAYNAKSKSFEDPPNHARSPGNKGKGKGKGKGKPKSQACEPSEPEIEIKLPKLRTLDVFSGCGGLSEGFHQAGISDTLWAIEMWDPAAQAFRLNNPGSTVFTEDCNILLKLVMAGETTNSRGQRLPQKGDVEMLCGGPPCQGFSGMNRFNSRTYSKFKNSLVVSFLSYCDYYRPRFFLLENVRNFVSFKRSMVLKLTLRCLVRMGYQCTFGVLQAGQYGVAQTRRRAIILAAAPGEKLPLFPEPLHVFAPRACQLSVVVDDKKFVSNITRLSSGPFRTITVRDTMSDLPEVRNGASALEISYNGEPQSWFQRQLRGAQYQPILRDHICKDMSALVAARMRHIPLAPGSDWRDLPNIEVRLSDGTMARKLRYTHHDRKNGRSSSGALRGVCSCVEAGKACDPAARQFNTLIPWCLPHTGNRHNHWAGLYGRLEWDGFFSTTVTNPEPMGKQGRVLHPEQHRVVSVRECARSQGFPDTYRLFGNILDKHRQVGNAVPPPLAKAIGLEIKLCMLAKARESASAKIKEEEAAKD

Protein arginine N-methyltransferase 8, sequence (Q9NR22 whole entry): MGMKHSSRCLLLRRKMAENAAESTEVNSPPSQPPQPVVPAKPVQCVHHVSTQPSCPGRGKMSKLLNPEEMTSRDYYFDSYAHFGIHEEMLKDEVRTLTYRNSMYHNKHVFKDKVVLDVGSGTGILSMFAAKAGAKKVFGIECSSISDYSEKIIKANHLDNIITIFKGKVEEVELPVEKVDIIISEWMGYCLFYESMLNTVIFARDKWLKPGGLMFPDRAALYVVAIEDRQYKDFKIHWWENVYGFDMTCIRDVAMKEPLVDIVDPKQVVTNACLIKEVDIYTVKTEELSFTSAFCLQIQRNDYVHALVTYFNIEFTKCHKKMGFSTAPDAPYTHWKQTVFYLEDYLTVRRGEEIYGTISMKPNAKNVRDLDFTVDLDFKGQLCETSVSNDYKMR
Protein arginine N-methyltransferase 5, sequence (O14744 whole entry): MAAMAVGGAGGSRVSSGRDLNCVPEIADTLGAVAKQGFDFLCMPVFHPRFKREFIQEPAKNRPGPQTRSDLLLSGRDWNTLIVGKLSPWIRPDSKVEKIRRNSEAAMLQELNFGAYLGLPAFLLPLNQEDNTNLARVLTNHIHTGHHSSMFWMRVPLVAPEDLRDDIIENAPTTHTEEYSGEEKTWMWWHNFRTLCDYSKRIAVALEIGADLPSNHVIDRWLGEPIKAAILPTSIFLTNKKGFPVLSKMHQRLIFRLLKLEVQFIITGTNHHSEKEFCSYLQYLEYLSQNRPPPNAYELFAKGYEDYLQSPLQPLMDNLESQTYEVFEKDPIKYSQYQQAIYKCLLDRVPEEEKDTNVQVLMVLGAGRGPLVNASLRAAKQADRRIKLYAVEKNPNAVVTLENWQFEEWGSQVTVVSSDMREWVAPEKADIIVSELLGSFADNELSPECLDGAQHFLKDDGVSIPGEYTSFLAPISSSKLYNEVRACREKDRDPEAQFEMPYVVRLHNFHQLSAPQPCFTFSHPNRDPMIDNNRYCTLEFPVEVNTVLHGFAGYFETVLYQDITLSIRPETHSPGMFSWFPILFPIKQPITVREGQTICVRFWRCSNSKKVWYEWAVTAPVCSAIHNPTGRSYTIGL

## CC(C)(C)c1ccc(NC(=O)c2ncn(CC(=O)NCCn3ccc4c(N)ncnc43)n2)cc1
Bone marrow cell [1]
  IC50: 8.8 µM
[2]
  Activity: Dose-dependent effect
[3]
  IC50: > 250 µM
Bone marrow cell [4]
  IC50: 4.2 µM
[5]
  inhibition: 100%
Bone marrow cell [6]
  Activity: Dose-dependent effect
[7]
  IC50: Not Active
[8]
  inhibition: Dose-dependent effect
[9]
  IC50: Not Active
[10]
  IC50: 165 µM
[11]
  solubility: 687 µM (≈ 317 µg/mL)
[12]
  inhibition: inactive
[13]
  IC50: 1 µM
[14]
  inhibition: inactive
[15]
  IC50: 248 µM

Reference: ChEMBL document CHEMBL4680176, “Identification of DOT1L inhibitors by structure-based virtual screening adapted from a nucleoside-focused library” (Eur J Med Chem, 2020)
